Reference: ChEMBL document CHEMBL5131562, “1,3-Dioxane-Linked Novel Bacterial Topoisomerase Inhibitors: Expanding Structural Diversity and the Antibacterial Spectrum” (ACS Med Chem Lett, 2022)
Converted amounts (≈) assume the structure as drawn.

What was measured:
[1] = system: Staphylococcus aureus; assay: Antibacterial activity against methicillin-resistant Staphylococcus aureus USA300 by CLSI method; type: functional
[2] = system: Neisseria gonorrhoeae; assay: Antimicrobial activity against wild type Neisseria gonorrhoeae Y strain harbouring type 2 topoisomerase GyrA S91F, D95G and ParC S87R mutant incubated for 20 to 24 hrs by CLSI protocol based broth microdilution method; type: functional; conditions: time 20-24 hrs
[3] = system: Neisseria gonorrhoeae; assay: Antimicrobial activity against wild type Neisseria gonorrhoeae O strain incubated for 20 to 24 hrs by CLSI protocol based broth microdilution method; type: functional; conditions: time 20-24 hrs
[4] = Cytotoxicity activity against human K/VP.5 cells assessed as inhibition of cellular growth; type: toxicity, cell-based
Summary of the method: (§1)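 Human K562 leukemia cells were tested alongside K/VP.5, an etoposide-resistant clonal subline derived from them that has reduced levels of human topoisomerase IIα. Cell growth inhibition was expressed as an IC50.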

[5] = Metabolic stability in mouse liver microsomes assessed as half life; type: ADME, Microsome
[6] = system: Neisseria gonorrhoeae; assay: Antimicrobial activity against Neisseria gonorrhoeae G strain harbouring type 2 topoisomerase GyrA S91F and ParE G410V mutant incubated for 20 to 24 hrs by CLSI protocol based broth microdilution method; type: functional; conditions: time 20-24 hrs
[7] = system: Neisseria gonorrhoeae; assay: Antimicrobial activity against wild type Neisseria gonorrhoeae V strain harbouring type 2 topoisomerase GyrA S91F, D95G and ParC S87R mutant incubated for 20 to 24 hrs by CLSI protocol based broth microdilution method; type: functional; conditions: time 20-24 hrs
[8] = system: Staphylococcus aureus; assay: Antibacterial activity against Staphylococcus aureus harbouring GyrA D83N mutant by CLSI method; type: functional
[9] = system: Neisseria gonorrhoeae; assay: Antimicrobial activity against wild type Neisseria gonorrhoeae P strain incubated for 20 to 24 hrs by CLSI protocol based broth microdilution method; type: functional; conditions: time 20-24 hrs
[10] = system: Staphylococcus aureus; assay: Antibacterial activity against Staphylococcus aureus 3527 by CLSI method; type: functional
[11] = system: Neisseria gonorrhoeae; assay: Antimicrobial activity against wild type Neisseria gonorrhoeae ATCC 49226 incubated for 20 to 24 hrs by CLSI protocol based broth microdilution method; type: functional; conditions: time 20-24 hrs
[12] = Cytotoxicity activity against human K562 cells assessed as inhibition of cellular growth; type: toxicity, cell-based; summary of the method: as §1
[13] = target: Topoisomerase IV (Staphylococcus aureus, UniProt P0C1S7+P0C1U9); assay: Inhibition of Staphylococcus aureus DNA topoisomerase 4 decatenation activity using kDNA as substrate incubated for 10 to 20 min by ethidium bromide/bromophenol blue staining based agarose gel electrophoresis analysis; type: protein-complex assay
[14] = target: Voltage-gated inwardly rectifying potassium channel KCNH2 (Homo sapiens, UniProt Q12809); assay: Inhibition of hERG cardiac ion channel; type: toxicity
Summary of the method: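 hERG channel inhibition was run by a contract lab. […] Determinations were made in duplicate or triplicate (n = 2 or 3).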

[15] = system: Staphylococcus aureus; assay: Antibacterial activity against Staphylococcus aureus ATCC 29213 by CLSI method; type: functional
[16] = system: Neisseria gonorrhoeae; assay: Antimicrobial activity against wild type Neisseria gonorrhoeae F strain incubated for 20 to 24 hrs by CLSI protocol based broth microdilution method; type: functional; conditions: time 20-24 hrs
[17] = target: DNA gyrase (Staphylococcus aureus, UniProt P0A0K8+P20831); assay: Inhibition of Staphylococcus aureus DNA gyrase supercoiling activity incubated for 25 min by ethidium bromide/bromophenol blue staining based agarose gel electrophoresis analysis; type: protein-complex assay
[18] = system: Staphylococcus aureus; assay: Antibacterial activity against cystic fibrosis isolate Staphylococcus aureus by CLSI method; type: functional
[19] = system: Staphylococcus aureus; assay: Selectivity ratio of IC50 for inhibition of Staphylococcus aureus DNA topoisomerase 4 decatenation activity to IC50 for inhibition of Staphylococcus aureus DNA gyrase supercoiling activity
[20] = system: Neisseria gonorrhoeae; assay: Antimicrobial activity against Neisseria gonorrhoeae K strain harbouring type 2 topoisomerase GyrA S91F, D95N and ParC S87R, S88P mutant incubated for 20 to 24 hrs by CLSI protocol based broth microdilution method; type: functional; conditions: time 20-24 hrs

Compound	MIC [1]	MIC [2]	MIC [3]	IC50 [4]	half-life [5]	MIC [6]	MIC [7]	MIC [8]	MIC [9]	MIC [10]	MIC [11]	IC50 [12]	IC50 [13]	IC50 [14]	MIC [15]	MIC [16]	IC50 [17]	MIC [18]	Ratio IC50 [19]	MIC [20]
O=c1ccc2ccc(F)c3c2n1CC3C[C@H]1OC[C@H](NCc2ccc3c(c2)OCCO3)CO1 (some centres undefined)	0.25 µg/mL (≈ 0.553 µM)	≤ 0.03 µg/mL	0.25 µg/mL (≈ 0.553 µM)	33.9 µM	3.26 min	0.5 µg/mL (≈ 1.11 µM)	≤ 0.03 µg/mL	4 µg/mL (≈ 8.84 µM)	0.25 µg/mL (≈ 0.553 µM)	0.25 µg/mL (≈ 0.553 µM)	0.12 µg/mL (≈ 0.265 µM)	29.1 µM	0.6 µM	35 µM	0.125 µg/mL (≈ 0.276 µM)	≤ 0.03 µg/mL	0.23 µM	0.25 µg/mL (≈ 0.553 µM)	2.6	0.12 µg/mL (≈ 0.265 µM)
O=C1COc2ccc(CN[C@H]3CO[C@H](CC4Cn5c(=O)ccc6ccc(F)c4c65)OC3)nc2N1 (some centres undefined)	0.25 µg/mL (≈ 0.536 µM)	0.12 µg/mL (≈ 0.257 µM)	0.25 µg/mL (≈ 0.536 µM)	127 µM	18.4 min	0.25 µg/mL (≈ 0.536 µM)	≤ 0.03 µg/mL	4 µg/mL (≈ 8.58 µM)	0.25 µg/mL (≈ 0.536 µM)	0.25 µg/mL (≈ 0.536 µM)	0.12 µg/mL (≈ 0.257 µM)	101 µM	1.3 µM	30 µM	0.5 µg/mL (≈ 1.07 µM)	0.06 µg/mL (≈ 0.129 µM)	1.6 µM	0.5 µg/mL (≈ 1.07 µM)	0.81	0.12 µg/mL (≈ 0.257 µM)
COc1ccc2ncc(F)c(C[C@H](O)[C@H]3OC[C@H](NCc4cc5c(nn4)OCCO5)CO3)c2n1		16 µg/mL (≈ 33.8 µM)	32 µg/mL (≈ 67.6 µM)			> 32 µg/mL	8 µg/mL (≈ 16.9 µM)		32 µg/mL (≈ 67.6 µM)		32 µg/mL (≈ 67.6 µM)					8 µg/mL (≈ 16.9 µM)				> 32 µg/mL
O=c1ccc2ncc(F)c3c2n1CC3C[C@H]1OC[C@H](NCc2ccc3c(c2)OCCO3)CO1 (some centres undefined)	0.125 µg/mL (≈ 0.276 µM)	≤ 0.03 µg/mL	2 µg/mL (≈ 4.41 µM)	39.2 µM	13.9 min	4 µg/mL (≈ 8.82 µM)	≤ 0.03 µg/mL	2 µg/mL (≈ 4.41 µM)	2 µg/mL (≈ 4.41 µM)	0.25 µg/mL (≈ 0.551 µM)	0.25 µg/mL (≈ 0.551 µM)	34.8 µM	0.54 µM	100 µM	0.125 µg/mL (≈ 0.276 µM)	0.12 µg/mL (≈ 0.265 µM)	0.047 µM	0.25 µg/mL (≈ 0.551 µM)	11	1 µg/mL (≈ 2.21 µM)
COc1ccc2ncc(F)c(C[C@H](O)[C@H]3OC[C@H](NCc4ccc5c(n4)NC(=O)CO5)CO3)c2n1		≤ 0.03 µg/mL	≤ 0.03 µg/mL			0.25 µg/mL (≈ 0.515 µM)	≤ 0.03 µg/mL		≤ 0.03 µg/mL		≤ 0.03 µg/mL					0.06 µg/mL (≈ 0.124 µM)				≤ 0.03 µg/mL
CO/N=C(\C(=O)N[C@@H]1C(=O)N2C(C(=O)O)=C(CSc3nc(=O)c(O)nn3C)CS[C@H]12)c1csc(N)n1 [CEFTRIAXONE]		1 µg/mL (≈ 1.8 µM)	0.004 µg/mL (≈ 0.00721 µM)			≤ 0.001 µg/mL	0.002 µg/mL (≈ 0.00361 µM)		≤ 0.001 µg/mL		0.004 µg/mL (≈ 0.00721 µM)					≤ 0.001 µg/mL				0.008 µg/mL (≈ 0.0144 µM)
O=c1ccc2ncc(=O)n3c2n1CC3CN1CCC(NCc2cc3c(cn2)OCCC3)CC1 (racemic)	0.25 µg/mL (≈ 0.557 µM)							8 µg/mL (≈ 17.8 µM)		0.25 µg/mL (≈ 0.557 µM)					0.25 µg/mL (≈ 0.557 µM)			0.25 µg/mL (≈ 0.557 µM)		
COc1ccc2ncc(F)c(C[C@H](O)[C@H]3OC[C@H](NCc4ccc5c(c4)OCCO5)CO3)c2n1		≤ 0.03 µg/mL	≤ 0.03 µg/mL			0.5 µg/mL (≈ 1.06 µM)	≤ 0.03 µg/mL		≤ 0.03 µg/mL		≤ 0.03 µg/mL					≤ 0.03 µg/mL				≤ 0.03 µg/mL
O=C1CSc2ccc(CN[C@H]3CO[C@H](CC4Cn5c(=O)ccc6ncc(F)c4c65)OC3)nc2N1 (some centres undefined)	1 µg/mL (≈ 2.07 µM)			128 µM	36.4 min			8 µg/mL (≈ 16.5 µM)		1 µg/mL (≈ 2.07 µM)		81.7 µM	2.1 µM	55 µM	1 µg/mL (≈ 2.07 µM)		1.4 µM	1 µg/mL (≈ 2.07 µM)	1.5	
